Converted amounts (≈) assume the structure as drawn. The source made the active and inactive calls. No cut-off for these calls is given here.
Experiments:
[1] = test system: Staphylococcus aureus; assay: Antimicrobial activity against Staphylococcus aureus ATCC 29737 assessed as inhibition of bacterial growth incubated for 18 hrs by broth microdilution method; format: functional, organism-based
Procedure, shortened: (§1)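 Standard broth microdilution in MHB. Overnight culture (37 °C, 120 rpm) adjusted to OD600 0.07 and diluted 1000× to 3 × 10^5 CFU/mL. Peptides serially diluted in triplicate, 18 h at 37 °C with 120 rpm shaking. Growth read as OD600; MIC is the lowest concentration with no visible growth. Colistin served as control for Gram-negatives, vancomycin for S. aureus.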

[2] = test system: Pseudomonas aeruginosa; assay: Antimicrobial activity against Pseudomonas aeruginosa ATCC 9027 assessed as inhibition of bacterial growth incubated for 18 hrs by broth microdilution method; format: functional; procedure, shortened: as §1
[3] = test system: Escherichia coli; assay: Antimicrobial activity against Escherichia coli ATCC 25922 assessed as inhibition of bacterial growth incubated for 18 hrs by broth microdilution method; format: functional; procedure, shortened: as §1
[4] = test system: Escherichia coli; assay: Antimicrobial activity against colistin resistant Escherichia coli clinical isolate R1 harboring mcr-1 gene assessed as fold reduction in MIC incubated for 18 hrs by broth microdilution method; format: functional
[5] = test system: Escherichia coli; assay: Antimicrobial activity against colistin/carbapenem resistant Escherichia coli clinical isolate R2 harboring mcr-1 and NDM-1 gene assessed as fold reduction in MIC incubated for 18 hrs by broth microdilution method; format: functional
[6] = test system: Escherichia coli; assay: Antimicrobial activity against colistin/carbapenem resistant Escherichia coli clinical isolate R3 harboring NDM-7 and OXA-181 gene assessed as fold reduction in MIC incubated for 18 hrs by broth microdilution method; format: functional
[7] = test system: Erythrocyte; assay: Hemolytic activity in human RBC upto 128 uM incubated for 1 hr by absorbance based analysis; format: toxicity, cell-based
Procedure, shortened: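 Washed human RBCs from healthy volunteers at 4% in PBS. Peptide at 4–128 μM, 37 °C for 1 h. Supernatant after 1000g, 10 min spin read at OD540. 1% Triton X-100 gave full lysis; % hemolysis derived and HC50 estimated.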

[8] = test system: Escherichia coli; assay: Antimicrobial activity against Escherichia coli ATCC 25922 assessed as inhibition of bacterial growth compound pretreated for 1 hr with trypsin and measured after 18 hrs by broth microdilution method; format: functional, organism-based
Procedure, shortened: (§2)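 Peptide incubated with trypsin at a 1:2000 trypsin/peptide molar ratio (e.g., 1 mM peptide with 0.5 μM trypsin), 37 °C, 1 h. Reaction stopped at 80 °C for 10 min, then serially diluted against E. coli in MHB broth microdilution. Inoculum 3 × 10^5 CFU/mL, 37 °C, 120 rpm, 18 h, read by OD600, triplicates. Fold change in MIC taken versus untreated control.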

[9] = test system: Escherichia coli; assay: Antimicrobial activity against Escherichia coli ATCC 25922 assessed as inhibition of bacterial growth incubated for 18 hrs in presence of 10% fetal bovine serum by broth microdilution method; format: functional, organism-based
Procedure, shortened: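 E. coli broth microdilution in MHB containing 10% fetal bovine serum. Inoculum 3 × 10^5 CFU/mL, diluted from an OD600 0.07 suspension. Incubated 18 h at 37 °C with 120 rpm shaking, OD600 read, triplicates. Fold change in MIC calculated against control MIC.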

[10] = test system: Escherichia coli; assay: Antimicrobial activity against colistin resistant Escherichia coli clinical isolate R1 harboring mcr-1 gene assessed as inhibition of bacterial growth incubated for 18 hrs by broth microdilution method; format: functional, organism-based
Procedure, shortened: (§3)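 Overnight MHB culture (37 °C, 120 rpm) adjusted to OD600 0.07 (~10^8 CFU/mL), then diluted 1000× to 3 × 10^5 CFU/mL. Peptides serially diluted with the bacterial suspension in triplicate, shaken at 37 °C, 120 rpm for 18 h, then OD600 read. MIC is the lowest concentration with no visible growth. Colistin as positive control.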

[11] = test system: Escherichia coli; assay: Antimicrobial activity against colistin/carbapenem resistant Escherichia coli clinical isolate R2 harboring mcr-1 and NDM-1 gene assessed as inhibition of bacterial growth incubated for 18 hrs by broth microdilution method; format: functional, organism-based; procedure, shortened: as §3
[12] = target: Trypsin (Homo sapiens, UniProt P07477+P07478+P35030); assay: Stability of compound assessed as trypsin (unknown origin) mediated compound degradation by measuring parent compound remaining measured after 1.5 hrs by RP-HPLC analysis; format: ADME, protein assay
Procedure, shortened: (§4)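 Peptide with trypsin at a 1:2000 trypsin/peptide molar ratio, 37 °C, sampled at 15, 30, 60 and 90 min. Reaction stopped with an equal volume of 50% acetonitrile/1% TFA. Analysed on C18 RP-HPLC with UV at 220 nm; intact peptide given as % of AUC.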

[13] = test system: Escherichia coli; assay: Antimicrobial activity against Escherichia coli ATCC 25922 assessed as fold increase in MIC compound pretreated for 1 hr with trypsin and measured after 18 hrs by broth microdilution method relative to control; format: functional; conditions: trypsin pretreatment 1 hr; MIC measured after 18 hrs; procedure, shortened: as §2
[14] = Stability of compound assessed as trypsin (unknown origin) mediated compound degradation by measuring parent compound remaining measured after 1 hr by RP-HPLC analysis; format: ADME, protein assay; conditions: human, read-out: Stability; procedure, shortened: as §4
[15] = test system: Escherichia coli; assay: Antimicrobial activity against colistin/carbapenem resistant Escherichia coli clinical isolate R3 harboring NDM-7 and OXA-181 gene assessed as inhibition of bacterial growth incubated for 18 hrs by broth microdilution method; format: functional, organism-based

Row | SMILES | Activity [1] | Activity [2] | Activity [3] | fold change (FC) [4] | fold change (FC) [5] | fold change (FC) [6] | Activity [7] | Activity [8] | Activity [9] | MIC [2] [µM] | MIC [3] [µM] | Activity [10] | Activity [11] | remaining at 1.5 h ([12]; trypsin, read-out: Stability) [%] | fold change (FC) [13] | remaining at 1 h [14] [%] | Stability ([12]; 1.5 h) | Activity [15]
1 | CC(C)C[C@@H]1NC(=O)[C@H](CCCCN)NC(=O)[C@@H]2CC/C=C/CC[C@H](NC(=O)[C@H](CCCCN)NC(=O)[C@H](CC(C)C)NC(=O)[C@H](CCCCN)NC(=O)[C@@H](N)CC/C=C/CC[C@@H](C(=O)O)NC(=O)[C@H](CCCCN)NC1=O)C(=O)N[C@@H](CCCCN)C(=O)N1CCC[C@@H]1C(=O)NCC(=O)N[C@@H](CCCCN)C(=O)N2 | inactive | inactive | inactive | 2 | 2 | 2 | Non-Toxic | Active | Active |  |  |  |  |  |  |  |  | 
2 | CC(C)C[C@@H]1NC(=O)[C@H](CCCCN)NC(=O)CNC(=O)[C@H]2CCCN2C(=O)[C@H](CCCCN)NC(=O)[C@H](CC(C)C)NC(=O)[C@H](CCCCN)NC(=O)[C@@H]2CC/C=C\CC[C@H](NC(=O)[C@H](CCCCN)NC1=O)C(=O)N[C@@H](CCCCN)C(=O)N[C@H](C(=O)O)CC/C=C\CC[C@H](N)C(=O)N[C@@H](CCCCN)C(=O)N2 | inactive | inactive | inactive |  |  |  | Non-Toxic | Active | Active |  |  |  |  |  |  |  |  | 
3 | CC(C)C[C@H](NC(=O)[C@H](CCCCN)NC(=O)[C@H](CC(C)C)NC(=O)[C@H](CCCCN)NC(=O)[C@@H]1CC/C=C/CC[C@H](NC(=O)[C@H](CCCCN)NC(=O)[C@H](CC(C)C)NC(=O)[C@H](CCCCN)NC(=O)[C@@H](N)CC(C)C)C(=O)N[C@@H](CCCCN)C(=O)N2CCC[C@@H]2C(=O)NCC(=O)N[C@@H](CCCCN)C(=O)N1)C(=O)O | inactive |  |  |  |  |  | Non-Toxic | Active | Active | 8 (≈ 12.7 µg/mL) | 8 (≈ 12.7 µg/mL) | Active | Active | > 40 |  |  |  | 
4 | CC(C)C[C@@H]1NC(=O)[C@H](CCCCN)NC(=O)[C@@H]2CCC/C=C\CC[C@H](NC(=O)[C@H](CCCCN)NC(=O)[C@H](CC(C)C)NC(=O)[C@H](CCCCN)NC(=O)[C@@H](N)CC/C=C/CCC[C@@H](C(=O)O)NC(=O)[C@H](CCCCN)NC1=O)C(=O)N[C@@H](CCCCN)C(=O)N1CCC[C@@H]1C(=O)NCC(=O)N[C@@H](CCCCN)C(=O)N2 | inactive | inactive | inactive | 2 | 2 | 2 | Non-Toxic | Active | Active |  |  |  |  |  |  |  |  | 
5 | CC(C)C[C@H](NC(=O)[C@H](CCCCN)NC(=O)[C@H](CC(C)C)NC(=O)[C@H](CCCCN)NC(=O)[C@@H]1CCC/C=C/CC[C@H](NC(=O)[C@H](CCCCN)NC(=O)[C@H](CC(C)C)NC(=O)[C@H](CCCCN)NC(=O)[C@@H](N)CC(C)C)C(=O)N[C@@H](CCCCN)C(=O)N2CCC[C@@H]2C(=O)NCC(=O)N[C@@H](CCCCN)C(=O)N1)C(=O)O | inactive |  |  |  |  |  | Non-Toxic |  |  |  |  |  |  |  | >=2 | < 10 |  | 
6 | CC(C)C[C@@H]1NC(=O)[C@H](CCCCN)NC(=O)CNC(=O)[C@H]2CCCN2C(=O)[C@H](CCCCN)NC(=O)[C@H](CC(C)C)NC(=O)[C@H](CCCCN)NC(=O)[C@@H]2CC/C=C\CCC[C@H](NC(=O)[C@H](CCCCN)NC1=O)C(=O)N[C@@H](CCCCN)C(=O)N[C@H](C(=O)O)CC/C=C/CCC[C@H](N)C(=O)N[C@@H](CCCCN)C(=O)N2 | inactive | inactive | inactive | 2 | 2 | 2 | Non-Toxic | Active | Active |  |  |  |  |  |  |  | Unstable | 
7 | CC(C)C[C@H](NC(=O)[C@H](CCCCN)NC(=O)[C@@H]1CC/C=C/CC[C@H](NC(=O)[C@H](CCCCN)NC(=O)[C@@H](N)CC(C)C)C(=O)N[C@@H](CCCCN)C(=O)N[C@@H](CC(C)C)C(=O)N[C@@H](CCCCN)C(=O)N2CCCC2C(=O)NCC(=O)N[C@@H](CCCCN)C(=O)N[C@@H](CC(C)C)C(=O)N[C@@H](CCCCN)C(=O)N1)C(=O)O (single isomer, unassigned) | inactive |  |  |  |  |  | Non-Toxic |  |  | 8 (≈ 12.7 µg/mL) | 8 (≈ 12.7 µg/mL) | Active | Active |  | >=2 |  |  | 
8 | CC(C)C[C@H](NC(=O)[C@H](CCCCN)NC(=O)[C@@H]1CCC/C=C/CC[C@H](NC(=O)[C@H](CCCCN)NC(=O)[C@@H](N)CC(C)C)C(=O)N[C@@H](CCCCN)C(=O)N[C@@H](CC(C)C)C(=O)N[C@@H](CCCCN)C(=O)N2CCCC2C(=O)NCC(=O)N[C@@H](CCCCN)C(=O)N[C@@H](CC(C)C)C(=O)N[C@@H](CCCCN)C(=O)N1)C(=O)O (single isomer, unassigned) | inactive |  |  |  |  |  | Non-Toxic |  |  | 8 (≈ 12.8 µg/mL) | 8 (≈ 12.8 µg/mL) |  |  |  | >=2 | < 10 |  | 
9 | CC(C)C[C@@H]1NC(=O)[C@H](CCCCN)NC(=O)CNC(=O)C2CCCN2C(=O)[C@H](CCCCN)NC(=O)[C@H](CC(C)C)NC(=O)[C@H](CCCCN)NC(=O)[C@H](CC(C)C)NC(=O)[C@H](CCCCN)NC(=O)[C@@H](N)CC/C=C/CCC[C@@H](C(=O)O)NC(=O)[C@H](CCCCN)NC(=O)[C@H](CC(C)C)NC(=O)[C@H](CCCCN)NC1=O (single isomer, unassigned) | inactive |  |  |  |  |  | Non-Toxic |  |  | 8 (≈ 12.8 µg/mL) | 8 (≈ 12.8 µg/mL) | Active | Active |  | >=2 | < 10 |  | Active
